MrgX1 antagonist: blocks BAM8-22 activation of human MrgX1 receptor; 1.3% of 310,000 active; B-score at 10 µM; Q96LB2; MRGX1-HEK293 calcium flux, Fluo-4, BAM8-22 antagonism; stronger effect = lower value; AID 588676;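 active = calcium-response B-score plate-corrected more than 3 library SD below zero, starting fluorescence within 5 deviations, no agonist response on first addition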;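 also: peak minus trough fluorescence over baseline after final BAM8-22 challenge near maximal dose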
RGS4 block: human RGS4 inhibition; P49798; HEK293 M3R/RGS4 inducible, Fluo-4 calcium flux; stronger effect = higher value; triggered by carbachol at its EC20; B-score at 10 µM; 0.45% of 310,000 active; AID 463165;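 active = B-score, a plate-corrected calcium signal, over three deviations above library mean, with baseline fluorescence within five deviations of library mean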;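 also: RGS4 expression induced by doxycycline in cells with stable M3 receptor; B-score is computed from the integrated fluorescence ratio over baseline after carbachol; higher B-score means a larger calcium signal and so more RGS4 inhibition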
Target sequence (P49798 whole entry, looked up): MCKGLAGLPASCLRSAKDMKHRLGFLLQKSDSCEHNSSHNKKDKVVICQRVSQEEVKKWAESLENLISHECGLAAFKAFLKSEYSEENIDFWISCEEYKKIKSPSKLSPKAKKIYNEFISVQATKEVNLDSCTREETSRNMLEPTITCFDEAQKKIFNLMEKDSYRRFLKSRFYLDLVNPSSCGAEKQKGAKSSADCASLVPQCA
MrgX1 agonist: agonists of human MrgX1 receptor; Q96LB2; MrgX1-HEK293 cells, Fluo-4 calcium fluorescence, agonist mode; stronger effect = higher value; B-score at 10 µM; 0.44% of 310,000 active; AID 588627;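 active = calcium response B-score plate-corrected fluorescence ratio at least 3 library SD, with starting fluorescence B-score inside 5 SD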
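Material – MrgX1-expressing HEK293 cells · Input – 15,000 cells seeded per well · Dosing – compound as first of three additions · Times – overnight seeding, then 1 h dark dye loading · Measured by – kinetic Fluo-4 NW fluorescence of intracellular calcium · Read-out – B-scored fluorescence response ratio · Benchmarks – positive and negative control wells on each plate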
MrgX1 PAM: allosterically activates human MrgX1 receptor signaling; MrgX1-HEK293, Fluo-4 calcium flux, FDSS; stronger effect = higher value; B-score at 10 µM; 0.63% of 310,000 active; AID 588675;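 active = plate-corrected calcium response at least 3 library SD above typical, normal starting fluorescence, not activating the receptor alone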;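 also: compound read alongside a low EC10 to EC30 dose of BAM8-22 agonist; peak minus trough fluorescence over baseline measured at the second addition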
RGS4 pot: RGS4 potentiation or activation. HEK293 M3R/inducible RGS4, carbachol calcium flux Fluo4; stronger effect = lower value. 0.92% of 310,000 active. AID 463111. B-score at 10 µM;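 active = B-score of the integrated calcium signal more than 4 SD below the library mean, with starting fluorescence not abnormally high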;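 also: negative B-score means reduced calcium response which marks RGS4 activation or potentiation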
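test system = HEK293 cells with stable M3R and inducible RGS4 | schedule = recording 10 s baseline at 1 Hz, 100 s post-agonist | technique = Fluo4-AM (2 µM) calcium-flux fluorescence, kinetic read | measure = Agonist-evoked peak-minus-minimum fluorescence over baseline, integrated ratio, B score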
* = called active by the depositor; i = inactive. Only some compounds are listed: those with a hit (about 3.5% of all), similar ones and a draw of the others.

SMILES	MrgX1 antagonist	RGS4 block	MrgX1 agonist	MrgX1 PAM	RGS4 pot
Cc1ccc(S(=O)(=O)N2CCOC2CNC(=O)C(=O)NCc2ccc3c(c2)OCO3)cc1 (configuration not stated)	i	i	i	i	i
Cc1cc(C)c2sc(N(CCCN(C)C)C(=O)c3ccc(S(=O)(=O)N(C)C4CCCCC4)cc3)nc2c1	i	i	i	i	-8*
O=C(Cn1c(NCCO)nc2ccccc21)NCCc1ccccc1	i	i	i	i	i
CCCOc1cc(CC(=O)NCc2ccco2)ccc1OC	i	i	i	i	i
Cc1nc2c(C)cccn2c1/C(O)=C1\C(=O)C(=O)N(CCN(C)C)C1c1ccncc1 (configuration not stated)	i	i	i	i	i
Cc1nnc(N2C(=O)C(O)=C(C(=O)c3ccco3)C2c2ccc(F)cc2)s1 (configuration not stated)	i	i	i	i	i
CN(CCOc1ccccc1)CC(=O)Nc1ccc(Cl)cc1[N+](=O)[O-]	i	i	i	13*	i
C/C(CCc1oc2ccc(Br)cc2c1-c1ccc(C)o1)=N/O	-6.3*	i	i	i	i
O=C(ON=C1CCN(S(=O)(=O)c2ccccc2)CC1)c1ccc(F)cc1	-6.1*	i	i	i	i
Nc1ccc(-c2nc3ncccc3o2)cc1	i	i	i	i	i
O=C(c1cc(COc2c(F)cccc2F)on1)N1CCC(c2ccccc2Cl)C1 (configuration not stated)	i	i	i	i	i
COc1ccc(-c2cc(C(=O)N(C)Cc3ccccc3F)c3ccccc3n2)cc1OC	i	i	i	i	-8.2*
COc1ccc(CNS(=O)(=O)CCNC(=O)c2ccc(OC)cc2)cc1	-4.9*	i	i	i	i
CN(CC(=O)Nc1ccc(F)cc1)C(=O)Cn1nnc(-c2ccccc2)n1	i	i	i	i	i
COc1cccc(CN(C)C(=O)c2cc(-c3cccs3)nc3ccccc23)c1	i	i	i	i	-9.1*
COc1ccccc1/C=C/C(=O)OC(C)CN1CCCCC1 (configuration not stated)	i	i	i	i	i
CC1CCN(CC(C)OC(=O)c2ccc3c(c2)OCCO3)CC1 (configuration not stated)	i	i	i	i	-7.3*
CCOC(=O)c1nnn2c1nc(Nc1cccc(C(F)(F)F)c1)c1ccccc12	i	i	i	i	i
Cc1cc2oc(C(=O)N(Cc3ccc(N(C)C)cc3)CC3CCCO3)c(C)c2cc1C (configuration not stated)	i	i	i	i	i
COc1ccc(C2SCCN2C(=S)Nc2cccc(C(F)(F)F)c2)cc1 (configuration not stated)	-5.3*	i	i	i	i
O=C(NC1CCCC1)c1sc(=S)n2c1[nH]c(=O)c1ccccc12	i	i	60*	i	i
O=C(OCc1ccc(F)cc1)c1cc(S(=O)(=O)N2CCCCC2)ccc1N1CCOCC1	i	i	i	i	i
Cc1nc2c(c(C)nn2-c2ccccc2)c(C)c1CCC(=O)Nc1ccc(CN2CCCC2)cc1	i	i	i	12*	i
COc1ccc(-c2csc(NC(=O)c3ccc(OCC(=O)N4CCOCC4)c(OC)c3)n2)cc1OC	i	i	i	i	-8.8*
COC(=O)CCCC1=CC2=C(c3ccccc3)C(=O)C(C)(OC(=O)C3CCCC3)C(=O)C2=CN1C1CC1 (configuration not stated)	i	i	i	i	i
SMILES	MrgX1 antagonist	RGS4 block	MrgX1 agonist	MrgX1 PAM	RGS4 pot
CC(=O)Nc1ccc2nc(NC(=O)CN3CCOCC3)sc2c1	i	i	i	i	i
O=C(Nc1nnc(CSCc2ccc(Cl)cc2)s1)c1cccc([N+](=O)[O-])c1	-9.5*	i	i	i	i
O=[N+]([O-])c1ccc(NC(=S)NCc2ccncc2)cc1	-4.7*	i	i	i	i
COc1cc(C(=O)Nc2nnc(C3=COCCO3)o2)cc(OC)c1OC	i	i	i	i	i
COC(=O)C[C@H]1c2cc(C(F)(F)F)ccc2S(=O)(=O)N1Cc1ccc(OC)cc1	i	i	i	i	i
COc1ccc(C(=O)CN2C(=O)c3ccccc3C2=O)cc1	i	i	i	i	i

Assay outcomes (PubChem BioAssay)
